Calls of active or inactive are those of the source. The calls are words filed in the database; no cut-off is given here.

In experiment [1] the test system is Human alphaherpesvirus 1. In words: Antiviral activity against acyclovir-resistant […] kinase-deficient HSV1 KOS infected in human HEL cells assessed as inhibition of virus-induced cytopathic effect after 3 days by MTS assay. In kind it is functional, organism-based. In short, it runs like this: (§1)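 Confluent cell monolayers were infected with 100 CCID50 of virus and allowed 2 h adsorption at 37 °C. Virus was then removed and serial compound dilutions were added. Cultures were incubated at 37 °C for 3 days, until CPE was complete in the untreated virus control. EC50 was the concentration giving 50% inhibition of virus-induced CPE, by visual score or by MTS formazan cell viability.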
A general note: Damage to the host cells serves as the signal in cytopathic effect assays.

The subject of experiment [2] is Sindbis virus. Nature of the experiment: Antiviral activity against Simbidis virus infected in african green monkey Vero cells assessed as inhibition of virus-induced cytopathic effect after 3 days by MTS assay. In kind it is functional, organism-based. In short, it runs like this: as §1
The subject of experiment [3] is Influenza B virus. In words: Antiviral activity against influenza B virus infected in MDCK cells assessed as inhibition of virus-induced cytopathic effect after 3 days by MTS assay. In kind it is functional, organism-based. In short, it runs like this:
as §1

Experiment [4] deals with Aspergillus niger. Nature of the experiment: Antifungal activity against Aspergillus niger after 7 days by serial dilution method. In kind it is functional.
The subject of experiment [5] is Influenza A virus. In words: Antiviral activity against influenza A virus H1N1 infected in MDCK cells assessed as inhibition of virus-induced cytopathic effect after 3 days by MTS assay. In kind it is functional, organism-based. In short, it runs like this: as §1
Experiment [6] deals with Punta Toro virus. In words: Antiviral activity against Punta toro virus infected in african green monkey Vero cells assessed as inhibition of virus-induced cytopathic effect after 3 days by MTS assay. In kind it is functional, organism-based. In short, it runs like this:
as §1

Experiment [7] deals with Candida albicans. Nature of the experiment: Antifungal activity against Candida albicans after 48 hrs by serial dilution method. In kind it is functional. In short, it runs like this: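 Serial compound dilutions in Sabouraud dextrose broth (tube dilution), incubated 37 °C for 48 h. MIC was read as the lowest concentration with no growth.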
Experiment [8] has as its system Influenza A virus. Nature of the experiment: Antiviral activity against influenza A virus H3N2 infected in MDCK cells assessed as inhibition of virus-induced cytopathic effect after 3 days by MTS assay. In kind it is functional, organism-based. In short, it runs like this: as §1
The subject of experiment [9] is Human alphaherpesvirus 2. Nature of the experiment: Antiviral activity against Herpes simplex virus 2 G infected in human HEL cells assessed as inhibition of virus-induced cytopathic effect after 3 days by MTS assay. In kind it is functional, organism-based. To be noted: strain G. In short, it runs like this:
as §1

Experiment [10] deals with Felid alphaherpesvirus 1. Nature of the experiment: Antiviral activity against Feline herpesvirus 1 infected in […] cells assessed as inhibition of virus-induced cytopathic effect after 3 days by MTS assay. In kind it is functional, organism-based. In short, it runs like this: as §1
Experiment [11] concerns Human respirovirus 3. In words: Antiviral activity against Parainfluenza 3 virus infected in african green monkey Vero cells assessed as inhibition of virus-induced cytopathic effect after 3 days by MTS assay. In kind it is functional, organism-based. In short, it runs like this:
as §1

The subject of experiment [12] is Human alphaherpesvirus 1. Nature of the experiment: Antiviral activity against Herpes simplex virus 1 KOS infected in human HEL cells assessed as inhibition of virus-induced cytopathic effect after 3 days by MTS assay. In kind it is functional, organism-based. In short, it runs like this:
as §1

Experiment [13] concerns Feline coronavirus. Nature of the experiment: Antiviral activity against Feline caronavirus infected in […] cells assessed as inhibition of virus-induced cytopathic effect after 3 days by MTS assay. In kind it is functional, organism-based. In short, it runs like this:
as §1

The test system of experiment [14] is Escherichia coli. In words: Antibacterial activity against Escherichia coli after 24 hrs by serial dilution method. In kind it is functional.
The test system of experiment [15] is Staphylococcus aureus. Nature of the experiment: Antibacterial activity against Staphylococcus aureus after 24 hrs by serial dilution method. In kind it is functional.
The test system of experiment [16] is Bacillus subtilis. Nature of the experiment: Antibacterial activity against Bacillus subtilis after 24 hrs by serial dilution method. In kind it is functional.
The test system of experiment [17] is Vesicular stomatitis virus. In words: Antiviral activity against VSV infected in human HEL cells assessed as inhibition of virus-induced cytopathic effect after 3 days by MTS assay. In kind it is functional, organism-based. In short, it runs like this: as §1
For experiment [18], the system named is Vaccinia virus. In words: Antiviral activity against Vaccinia virus infected in human HEL cells assessed as inhibition of virus-induced cytopathic effect after 3 days by MTS assay. In kind it is functional, organism-based. To be noted: Orthopoxvirus vaccinia. In short, it runs like this: as §1
Experiment [19] concerns Coxsackievirus B4. In words: Antiviral activity against Coxsackie virus B4 infected in african green monkey Vero cells assessed as inhibition of virus-induced cytopathic effect after 3 days by MTS assay. In kind it is functional, organism-based. In short, it runs like this: as §1
For experiment [20], the system named is Mammalian orthoreovirus 1. In words: Antiviral activity against Reovirus 1 infected in african green monkey Vero cells assessed as inhibition of virus-induced cytopathic effect after 3 days by MTS assay. In kind it is functional, organism-based. In short, it runs like this:
as §1

With `CCCCCCCCCCCCCCCC(=O)N/N=C/c1ccccc1Cl`, the inhibition entry in [1], in experiment [2], in experiment [3], in experiment [5], in [6] and in experiment [8] was “inactive” in each case. For the same molecule, the inhibition result in [9], in experiment [10], in experiment [11], in [12], in [13] and in experiment [17] was “inactive” throughout. Moreover, the inhibition entry in experiment [18], in experiment [19] and in experiment [20] was “inactive” each time. The “-logMIC” value in [4] is 1.27; in experiment [7] it was 2.1; in experiment [15], 1.5; in [16], 1.49. Also, the MFC in experiment [4] and in experiment [7] was over 0.127 uM/ml throughout. In addition, the figures for the MBC in experiment [14], in [15] and in experiment [16] were 0.031 uM/ml, over 0.127 uM/ml and 0.031 uM/ml, respectively.

Turning to `Cc1ccc(C(=O)N/N=C/c2ccccc2)cc1`, the inhibition entry in [1], in [2], in experiment [3], in experiment [5], in [6] and in experiment [8] was “inactive” throughout. The inhibition result in experiment [9], in experiment [10], in [11], in [12], in [13] and in [17] was “inactive” each time. The inhibition entry in [18], in experiment [19] and in experiment [20] was “inactive” in each case. In experiment [4], the “-logMIC” value came to 1.88. Moreover, the MFC in experiment [4] and in experiment [7] was over 0.21 uM/ml in each case. The figures for the MBC in experiment [14], in experiment [15] and in experiment [16] were 0.052 uM/ml, over 0.21 uM/ml and 0.21 uM/ml, respectively.

Turning to `CCCCCCCCCCCCCCCCCC(=O)N/N=C/c1ccccc1Cl`, the inhibition result in [1], in experiment [2], in experiment [3], in experiment [5], in experiment [6] and in experiment [8] was “inactive” in each case. For the same molecule, the inhibition result in experiment [9], in experiment [10], in [11], in experiment [12], in experiment [13] and in [17] was “inactive” in each case. The inhibition result in experiment [18], in experiment [19] and in experiment [20] was “inactive” in each case. The “-logMIC” value in experiment [4] is reported as 1.29; in [15], 1.53; in experiment [16], 1.53. Moreover, the MFC in [4] was 0.059 uM/ml; in experiment [7], over 0.119 uM/ml. The results for the MBC in [14], in experiment [15] and in [16] were over 0.119 uM/ml, over 0.119 uM/ml and 0.029 uM/ml, respectively.

Consider `Cc1cccc(C(=O)N/N=C/c2ccccc2Cl)c1`, for which the inhibition result in experiment [1], in [2], in [3], in experiment [5], in [6] and in experiment [8] was “inactive” throughout. The inhibition result in [9], in [10], in [11], in experiment [12], in experiment [13] and in [17] was “inactive” throughout. Besides, the inhibition result in experiment [18], in experiment [19] and in experiment [20] was “inactive” in each case. Besides, the “-logMIC” value in experiment [4] is reported as 1.51. The MFC in experiment [4] and in [7] was over 0.183 uM/ml each time. Also, the MBC in experiment [14] was 0.045 uM/ml; in experiment [15], over 0.183 uM/ml; in experiment [16], 0.045 uM/ml.

`C/C=C/C=C/C(=O)N/N=C/c1ccccc1Cl`: the inhibition result in experiment [1], in [2], in [3], in [5], in experiment [6] and in experiment [8] was “inactive” in each case. The inhibition result in [9], in experiment [10], in [11], in experiment [12], in [13] and in experiment [17] was “inactive” throughout. In addition, the inhibition entry in experiment [18], in experiment [19] and in [20] was “inactive” throughout. In addition, the “-logMIC” value in [4] is 1.5. Further, the MFC in [4] and in experiment [7] was over 0.201 uM/ml in each case. The MBC is 0.1 uM/ml in experiment [14], over 0.201 uM/ml in experiment [15] and 0.05 uM/ml in experiment [16].

`C/C=C/C=C/C(=O)N/N=C/c1ccccc1`: the inhibition entry in experiment [1], in experiment [2], in experiment [3], in [5], in experiment [6] and in experiment [8] was “inactive” in each case. Further, the inhibition result in experiment [9], in [10], in experiment [11], in experiment [12], in [13] and in experiment [17] was “inactive” each time. In addition, the inhibition entry in experiment [18], in experiment [19] and in [20] was “inactive” each time. Besides, the “-logMIC” value amounted to 1.54 in [4] and 0.93 in experiment [7]. In addition, the MFC in experiment [4] and in [7] was over 0.233 uM/ml throughout. Besides, the MBC is on record as 0.058 uM/ml in experiment [14], over 0.233 uM/ml in experiment [15] and over 0.233 uM/ml in experiment [16].

With `CCCCCCCCCCCCCCCCCC(=O)N/N=C/c1ccccc1`, the inhibition result in [1], in [2], in experiment [3], in experiment [5], in [6] and in [8] was “inactive” throughout. The inhibition entry in experiment [9], in [10], in experiment [11], in experiment [12], in experiment [13] and in [17] was “inactive” each time. Besides, the inhibition result in experiment [18], in experiment [19] and in experiment [20] was “inactive” each time. Besides, the “-logMIC” value was determined as 1.2 in [4], 2.09 in experiment [7], 1.79 in [14] and 1.49 in experiment [16]. The figures for the MFC in experiment [4] and in experiment [7] were 0.03 uM/ml and under 0.129 uM/ml, respectively. The MBC in experiment [14] is 0.064 uM/ml; in [15] it was 0.129 uM/ml; in [16] it was under 0.129 uM/ml.

Consider `OC(Cn1cncn1)(Cn1cncn1)c1ccc(F)cc1F` [FLUCONAZOLE], for which the “-logMIC” value in experiment [4] is reported as 2.64.

For the origin of these results see ChEMBL document CHEMBL1177846, “Benzylidene/2-chlorobenzylidene hydrazides: synthesis, antimicrobial activity, QSAR studies and antiviral evaluation” (Eur J Med Chem, 2010).
